Measured values from different studies.
Lines come from different studies, so protocols differ.
Medium: plasma

CONC(=O)c1cccc2c1cc(C)n2-c1nc2c(c(NCc3ccccc3)n1)CCCN2
MRT (male Sprague-Dawley rat; intravenous; 1 mg/kg; single dose): 3.6 h

COc1nc(-c2cccc(-c3ccccc3)c2C)ccc1CNCCNC(=O)CCCCCCCCCCC(=O)N1CCN(CCNC(=O)c2cc3c(=O)n4cccc(C)c4nc3n(CCc3cccs3)c2=N)CC1
MRT(0-inf) (male Sprague-Dawley rat; intravenous; 2 mg/kg): 5.1 h

COc1cc(-c2cc(C(C)=O)n3ccccc23)c(OC)cc1Cn1ccnc1
MRT(0-t) (male Sprague-Dawley rat; intravenous; 5 mg/kg): 1.14 h

CC[C@@H]([C@H](C)O)n1ncn(-c2ccc(N3CCN(c4ccc(OC[C@@H]5CO[C@@](Cn6cncn6)(c6ccc(F)cc6F)C5)cc4)CC3)cc2)c1=O
MRT(0-t) (Sprague-Dawley rat; oral; 40 mg/kg): 10.3 h

C[C@H]1Oc2cc(cnc2N)-c2c(nn(C)c2C#N)CN(C)C(=O)c2ccc(F)cc21
MRT(0-inf) (male Sprague-Dawley rat; oral; 5 mg/kg; single dose): 8.14 h

COc1ccc(-c2coc3cc(O)cc(O)c3c2=O)cc1
MRT (rat; intravenous; 2 mg/kg): 0.27 h

COc1ccc(N(Cc2csc(-c3ccccc3)n2)C(=O)CCCCCC(=O)NO)cc1
MRT (female Sprague-Dawley rat; intravenous; 5 mg/kg): 0.39 h

CCOc1c([C@H](C)n2nc(C)c3c(N)ncnc32)cc(Cl)c(F)c1[C@@H]1CNC(=O)C1
MRT(0-inf) (male Sprague-Dawley rat; oral; 2 mg/kg; single dose): 8.49 h

Cn1c(=O)c2[nH]cnc2n(C)c1=O
MRT(0-inf) (male Sprague-Dawley rat; intravenous; 22.5 mg/kg): 3.69 h

C=CC(=O)N1CCC([C@@H]2CCNc3c(C(N)=O)c(-c4ccc(Oc5ccccc5)cc4)nn32)CC1
MRT(0-inf) (Sprague-Dawley rat; oral; 16 mg/kg): 3.93 h

O=C1CCC(N2Cc3cc(C4CCN(Cc5ccccc5)CC4)ccc3C2=O)C(=O)N1 (stereo not drawn)
MRT(0-inf) (male Sprague-Dawley rat; intravenous; 1 mg/kg): 4.13 h

C[C@@]12C[C@@]3(O)O[C@@H](O1)[C@]1(COC(=O)c4ccccc4)[C@H]3C[C@@]12O[C@@H]1O[C@H](CO)[C@@H](O)[C@H](O)[C@H]1O
MRT(0-t) (male Sprague-Dawley rat; oral; 80 mg/kg): 5.13 h
